Laboratory results from paper PMC4013241 (Molecular cancer therapeutics, 2014).
Marks after values point to notes of the source that are not given here.

Assays:
U87 cells [1] = experiment: Annexin V apoptosis by flow cytometry; type: cell-based, human; conditions: 24 h
Outline: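 U87 cells in 12-well plates, cultured overnight, then exposed 24 h to test compound (6.3 μM), an EGFR inhibitor (13.3 μM) or both. Floating and attached cells were pooled and stained with Annexin V-FITC (10 μg/ml) in HEPES-buffered saline (pH 7.4) with Ca2+ and Mg2+. Flow cytometry at 5000 events/sample. Reported as mean ± S.D. of three experiments.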

U87 cells [2] = experiment: Flow cytometric cell cycle analysis; type: cell-based, human; conditions: 24 h
[3] = In vivo pharmacokinetics in mice bearing intracerebral U87 tumors; design: species or system mouse; conditions: for AUC / Kp / Tmax / clearance / Vd / half-life: NIH Swiss nude, mouse, iv; for Kp: Pbt (brain tumor partition coefficient, AUCbt/AUCp); for clearance: CL; for Vd: Vss; for half-life: t½; for peak concentration in brain: at 5 min
Outline: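 Same intracerebral U87 nude-mouse model, single IV tail-vein bolus of 5 or 25 mg/kg. Plasma, normal brain and tumour were taken from 3–4 mice per time point (5 min–10 h). Tissues were saline-rinsed and homogenised 20% w/w in water. Samples (10 μl) were protein-precipitated with 40 μl cold acetonitrile and quantified by ESI LC/MS/MS. Noncompartmental analysis; AUC to last observable concentration by linear-log interpolation.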

[4] = system: phosphorylated Akt, CREB, JNK pan, Erk, p38γ; experiment: Human phospho-MAPK array in U87 cells; type: cell-based; conditions: 6.3 μM, 1 h
Outline: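 U87 cells on 10 cm plates were exposed to 6.3 μM test compound for 1 h, rinsed in cold PBS and lysed at 1 × 10^7 cells/ml, rocking 30 min at 4°C. 200 μg of supernatant protein was mixed with detection antibody cocktail for 1 h at room temperature. The mixture was applied to array membranes overnight at 4°C, then streptavidin-HRP for 30 min. Chemiluminescent spots were recorded on X-ray film.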

[5] = system: 40S ribosomal protein S6 [rpS6] phosphorylation; experiment: Western blot of phosphorylated rpS6 in U87 cells; type: cell-based, human; conditions: 6.3 μM, 1 h, mean ± S.D.
Outline: (§1)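 U87 cells in DMEM with 10% FBS at 37°C, 5% CO2, grown on 10 cm plates and exposed to test compound for 1 h. Lysed on ice in buffer containing PMSF, phosphatase and protease inhibitors; 20 μg protein run on SDS-PAGE and blotted to PVDF. Detected with IRDye/Alexa 680 secondaries and quantified by Odyssey imaging against total protein and β-actin, relative to control. Blots repeated at least three times.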

p-Erk [6] = experiment: p-Erk in U87 cells by western blot / MSD assay; type: cell-based, human
Outline: (§2)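 U87 cells received increasing test compound concentrations for 1 h, or 6.3 μM over a time course. Phospho- and total Akt/Erk were measured by western blot or MSD multispot immunoassay, loading 20 μg (Akt) or 5 μg (Erk) lysate in duplicate. Plates were incubated overnight at 4°C, then detection antibody for 2 h at room temperature. Signals were background-corrected; phospho/total percentage expressed relative to control.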

Akt = experiment: Biochemical kinase screen
p-Akt [7] = experiment: p-Akt in GBM39 cells; type: cell-based; conditions: Homo sapiens, GBM39, read-out: nadir p-Akt inhibition relative to the control
p-Akt [8] = experiment: p-Akt in U87 cells by western blot / MSD assay; type: cell-based, human; conditions: 6.3 μM
Outline: as §2

[9] = system: p-Erk in intracerebral U87 brain tumors; experiment: In vivo pharmacodynamics: p-Erk in brain tumor; design: species or system mouse
Outline: (§3)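 NIH Swiss nude mice carried U87 cells (10^6 in 10 μl PBS) implanted stereotactically into the caudate putamen. Test compound was given as an IV tail-vein bolus of 5 or 25 mg/kg, or 25 mg/kg 1 h after oral EGFR inhibitor (200 mg/kg). Tumours were collected from 5 min to 10 h (17 h with co-dosing) and lysed at 20 μl buffer/mg. Phospho/total Akt and Erk were measured by MSD as percent of control, at least three mice per time point. ABEC was reported in %-h.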

[10] = system: p-Akt in intracerebral U87 brain tumors; experiment: In vivo pharmacodynamics: p-Akt in brain tumor; design: species or system mouse; conditions: for p-Akt nadir, of control: within 30 min
Outline: as §3

[11] = system: panel of 11 glioma models including a patient-derived model [GBM10]; experiment: SRB cytotoxicity assay, panel of glioma models; type: cell-based, human; conditions: compared with U87 cells; Fig. S1
p-Erk [12] = experiment: p-Erk in GBM39 cells; type: cell-based, human; conditions: 4μM
p-mTOR [S2481 and 2448] = experiment: Immunoblot of p-mTOR in U87 cells; type: cell-based, human; conditions: 6.3 μM ON123300 alone or with 13.3 μM GFN, 1 h
Outline: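 U87 cells were treated 1 h with 6.3 μM test compound, 13.3 μM EGFR inhibitor or both. Lysis buffer held PMSF plus phosphatase and protease inhibitors; lysates were sonicated and spun at 21,000 × g. 20 μg protein per lane went on SDS-PAGE and PVDF, blocked in 5% milk. Primary antibody was 1 h at room temperature or overnight at 4°C. Bands quantified densitometrically as percentages; mean ± S.D. of three experiments.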

VEGFR3 = VEGFR3 (Homo sapiens, UniProt P35916); experiment: Biochemical kinase screen
P70S6K phosphorylation = experiment: Western blot of phosphorylated P70S6K in U87 cells; type: cell-based, human; conditions: 6.3 μM, 1 h, mean ± S.D.
Outline: as §1

p-C-Raf S259 = experiment: Western blot of p-C-Raf S259 in U87 or U87PTEN cells; type: cell-based, human; conditions: 6.3 μM, 1 h
Outline: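 U87 or PTEN-expressing U87 cells in 6-well plates were pretreated 1 h with vehicle, 50 μM LY294002 or 1 μM wortmannin. Test compound was then added at 6.3 μM for 1 h. Lysates (20 μg protein) were resolved by SDS-PAGE, transferred to PVDF, blocked in 5% milk and immunoblotted.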

Rb S780 phosphorylation = experiment: Western blot of phosphorylated Rb S780 in U87 cells; type: cell-based, human; conditions: 6.3 μM, 1 h, mean ± S.D.
Outline: as §1

ABC transporters = conditions: based on previous studies; cited from earlier work
[13] = system: p-Akt, phosphorylation of its downstream proteins and p-Erk; experiment: Western blot of p-Akt, its downstream proteins and p-Erk in U87 cells; type: cell-based, human; conditions: 70 μM ON1231120 or 10 μM ON1231320, 1 h
Outline: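 U87 cells on 10 cm plates, 1 h exposure to test compound. Lysates were prepared in buffer with PMSF and phosphatase/protease inhibitors, sonicated, held 30 min on ice and cleared at 21,000 × g for 10 min at 4°C. Blotting used 20 μg protein on SDS-PAGE and PVDF, blocked in 5% nonfat milk. Primary antibodies 1 h at room temperature or overnight at 4°C.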

[14] = plasma, 5 mg/kg, ON123300 5 mg/kg IV
[15] = plasma, 25 mg/kg, ON123300 25 mg/kg IV

Chain of VEGFR3 (P35916 25-1363): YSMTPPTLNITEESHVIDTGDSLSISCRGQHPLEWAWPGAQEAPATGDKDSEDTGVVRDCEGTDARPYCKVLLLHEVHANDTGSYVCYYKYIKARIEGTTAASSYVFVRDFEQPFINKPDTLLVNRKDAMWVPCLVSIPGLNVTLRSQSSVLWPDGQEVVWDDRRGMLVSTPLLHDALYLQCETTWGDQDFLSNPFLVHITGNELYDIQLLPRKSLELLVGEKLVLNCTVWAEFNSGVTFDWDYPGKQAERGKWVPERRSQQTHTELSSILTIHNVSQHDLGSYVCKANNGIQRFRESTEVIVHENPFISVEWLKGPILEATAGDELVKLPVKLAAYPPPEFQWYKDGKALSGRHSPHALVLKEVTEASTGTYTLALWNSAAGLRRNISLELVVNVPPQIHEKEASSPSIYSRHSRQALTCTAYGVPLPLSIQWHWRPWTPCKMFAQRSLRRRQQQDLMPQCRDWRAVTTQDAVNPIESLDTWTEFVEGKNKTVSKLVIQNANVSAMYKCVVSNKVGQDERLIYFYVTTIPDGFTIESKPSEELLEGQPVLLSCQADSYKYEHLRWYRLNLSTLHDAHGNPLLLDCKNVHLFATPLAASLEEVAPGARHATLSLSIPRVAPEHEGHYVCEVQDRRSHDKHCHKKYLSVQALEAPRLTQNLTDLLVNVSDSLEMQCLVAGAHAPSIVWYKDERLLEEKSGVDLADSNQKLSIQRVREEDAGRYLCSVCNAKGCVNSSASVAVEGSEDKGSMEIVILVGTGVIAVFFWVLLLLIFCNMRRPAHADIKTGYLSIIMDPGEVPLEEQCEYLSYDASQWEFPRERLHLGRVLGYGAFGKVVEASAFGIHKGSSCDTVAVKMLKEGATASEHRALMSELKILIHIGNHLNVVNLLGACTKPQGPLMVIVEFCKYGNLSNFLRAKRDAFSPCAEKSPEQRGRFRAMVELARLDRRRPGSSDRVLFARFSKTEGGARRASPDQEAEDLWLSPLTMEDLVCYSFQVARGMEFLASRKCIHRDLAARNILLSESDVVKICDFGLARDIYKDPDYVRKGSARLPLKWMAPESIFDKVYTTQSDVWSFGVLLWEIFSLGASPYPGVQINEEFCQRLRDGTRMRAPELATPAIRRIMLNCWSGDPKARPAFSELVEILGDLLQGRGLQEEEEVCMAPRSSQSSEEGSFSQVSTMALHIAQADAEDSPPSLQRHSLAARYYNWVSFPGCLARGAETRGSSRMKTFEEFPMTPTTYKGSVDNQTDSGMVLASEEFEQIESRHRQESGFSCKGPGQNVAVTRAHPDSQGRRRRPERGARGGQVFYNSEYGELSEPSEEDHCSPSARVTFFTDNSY

COc1cc2ncnc(Nc3ccc(F)c(Cl)c3)c2cc1OCCCN1CCOCC1 [GFN, gefitinib, reference compound]
apoptotic cell death (Annexin V staining) (U87 cells [1]): did not cause apoptotic cell death
percentage of cells in the G1 phase (U87 cells [2]; 13.3 μM GFN, control 66 ± 0.9%): 80.9 ± 2.5%

CN1CCN(c2ccc(Nc3ncc4cc(C#N)c(=O)n(C5CCCC5)c4n3)cc2)CC1 [ON123300]
AUC ([3]; brain tumor, 5 mg/kg, AUCbt, ON123300 5 mg/kg IV): 6890 ng·h/mL
Kp ([3]; brain tumor, 5 mg/kg, ON123300 5 mg/kg IV): 5.7
AUC ([3]; brain tumor, 25 mg/kg, AUCbt, brain tumor, ON123300 25 mg/kg IV 1 h after oral 200 mg/kg GFN): 49400 ng·h/mL
AUC ([3]; brain tumor, 25 mg/kg, AUCbt, ON123300 25 mg/kg IV): 63200 ng·h/mL
Kp ([3]; brain tumor, 25 mg/kg, ON123300 25 mg/kg IV): 15
Tmax ([3]; brain tumor, 25 mg/kg, Tmax brain tumor, ON123300 25 mg/kg IV): 1 h
AUC ([3]; brain, 5 mg/kg, AUCb, ON123300 5 mg/kg IV): 3120 ng·h/mL
AUC ([3]; brain, 25 mg/kg, AUCb, ON123300 25 mg/kg IV): 11700 ng·h/mL
Tmax ([3]; brain, 25 mg/kg, Tmax brain, ON123300 25 mg/kg IV): 0.083 h
AUC ([3]; plasma, 5 mg/kg, AUCp, ON123300 5 mg/kg IV): 1210 ng·h/mL
clearance [3, 14]: 69.1 mL/min/kg
Vd ([3]; plasma, 5 mg/kg, plasma, ON123300 5 mg/kg IV): 3.6 L/kg
half-life [3, 14]: 1.5 h
AUC ([3]; plasma, 25 mg/kg, AUCp, ON123300 25 mg/kg IV): 4220 ng·h/mL
clearance [3, 15]: 98.7 mL/min/kg
Vd ([3]; plasma, 25 mg/kg, plasma, ON123300 25 mg/kg IV): 10.2 L/kg
half-life [3, 15]: 1.5 h
reduction in the total clearance of ON123300 in the presence of GFN ([3]; ON123300 25 mg/kg IV, oral 200 mg/kg GFN): 33%
Cmax brain tumor ([3]; brain tumor, ON123300 5 mg/kg IV): 6493 ng/mL
Cmax brain tumor ([3]; brain tumor, ON123300 25 mg/kg IV): 27250 ng/mL
Cmax brain tumor ([3]; brain tumor, ON123300 25 mg/kg IV 1 h after oral 200 mg/kg GFN): 20900 ng/mL
peak concentration in brain ([3]; brain, ON123300 5 mg/kg IV): 5735 ng/g
peak concentration in brain ([3]; brain, ON123300 25 mg/kg IV): 12432 ng/g
Cmax brain ([3]; brain, ON123300 25 mg/kg IV): 12432.5 ng/mL
Cmax brain ([3]; brain, ON123300 25 mg/kg IV 1 h after oral 200 mg/kg GFN): 16300 ng/mL
increase in AUCp from 5 mg/kg to 25 mg/kg ([3]; plasma, IV): 3.5 fold
p-Erk and p38γ levels [4]: increased
phosphorylated Akt, CREB and JNK pan expression levels [4]: decreased
phosphorylation of rpS6 relative to control [5]: 60.5% ± 1.0
p-Erk relative to control (p-Erk [6]; 6.3 μM, 1 h, western blot, mean ± S.D.): 120 % ± 6.9
p-Erk elevation relative to pre-treatment (p-Erk [6]; 6.3 μM, over 6 h): about 2 fold
concentration giving 100% increase in p-Erk compared to vehicle (p-Erk [6]; 1 h, western blot and MSD): about 7 μM
direct inhibition of Akt (Akt): did not directly inhibit
apoptotic cell death (Annexin V staining) (U87 cells [1]): induced cell death by apoptosis in a dose-dependent manner
inhibition at 4 µM (p-Akt [7]): 55%
time of p-Akt nadir (p-Akt [8]): 30 min
phosphorylation of Akt relative to control (p-Akt [8]; 1 h, western blot, mean ± S.D.): 40.1% ± 5.7
p-Erk spike at 5 min ([9]; ON123300 5 mg/kg IV, 5 min): 159%
p-Erk maximum relative to baseline ([9]; ON123300 25 mg/kg IV): 161%
p-Erk, of control, at 17 h ([9]; ON123300 25 mg/kg IV plus oral 200 mg/kg GFN, 17 h following the ON123300 dose): 80%
p-Erk peak activation ([9]; ON123300 25 mg/kg IV plus oral 200 mg/kg GFN, at 5 min): 120%
ABEC p-Erk ([9]; ON123300 25 mg/kg IV plus oral 200 mg/kg GFN, below the baseline): 273.9 %-h
ABEC p-Erk ([9]; ON123300 25 mg/kg IV, ABEC above the baseline): 144.1^# %_h
ABEC p-Erk ([9]; ON123300 25 mg/kg IV, above the baseline): 144 %-h
change in p-Akt ABEC from 5 mg/kg to 25 mg/kg ([10]; IV): 5 fold
ABEC p-Akt ([10]; ON123300 5 mg/kg IV): 63.2 %_h
p-Akt nadir, of control ([10]; ON123300 5 mg/kg IV): 73%
ABEC p-Akt ([10]; ON123300 25 mg/kg IV): 304.9 %_h
ABEC p-Akt ([10]; ON123300 25 mg/kg IV 1 h after oral 200 mg/kg GFN): 765.0 %_h
ABEC p-Akt ([10]; ON123300 25 mg/kg IV plus oral 200 mg/kg GFN): 765 %-h
p-Akt nadir ([10]; ON123300 25 mg/kg IV plus oral 200 mg/kg GFN, at 4 h after the ON123300 dose): about 30%
p-Akt level at 10 h ([10]; ON123300 25 mg/kg IV, 10 h): ~60%
p-Akt nadir, of control ([10]; ON123300 25 mg/kg IV): 60%
inhibition of cell proliferation in a panel of 11 glioma models [11]: quite comparable to that observed to U87 cells
peak p-Erk activation relative to the control (p-Erk [12]): 174%
expression of p-mTOR S2448 (p-mTOR [S2481 and 2448]): 86% ± 3.1
expression of p-mTOR S2481 (p-mTOR [S2481 and 2448]): 102% ± 5.2
inhibitory action against VEGFR3 (VEGFR3): appreciable inhibitory action
increase in the percentage of cells in the G2/M phase vs control (U87 cells [2]): ~2.5 fold
percentage of cells in the G2/M phase (U87 cells [2]; 6.3 μM ON123300 alone or with 13.3 μM GFN, control 10.4 ± 0.6%): 38.2 ± 01.4%
phosphorylation of P70S6K relative to control (P70S6K phosphorylation): 31.8 %± 2.1
p-C-Raf S259 expression (p-C-Raf S259): partially decreased
phosphorylation of Rb S780 relative to control (Rb S780 phosphorylation): 54.5% ± 6.3
substrate for the ABC transporters (ABC transporters): unlikely to be a substrate

Cn1c(=O)c(S(=O)(=O)c2ccc(F)cc2F)cc2cnc(Nc3ccc4[nH]ccc4c3)nc21 [ON1231320]
effects on p-Akt, its downstream proteins and p-Erk [13]: negligible effects
